Assay results collected from several papers.
Compare with care: the assays were run in different laboratories.
CTSL: Procathepsin L (CTSL, Homo sapiens, UniProt P07711)

SMILES	target	test	conditions	endpoint	value
COc1cc(-c2cncc3c2CN(C)Cc2cc(N4CCNCC4)ccc2-3)cc(OC)c1OC	Tau-tubulin kinase 2 (TTBK2, Homo sapiens, UniProt Q6IQ55)	enzyme activity, inhibitor	1 µM	remaining activity	104%
CNc1ncc2c(/C=C/C(=O)N3CCC(OC)CC3)nn(Cc3cccc(C(F)(F)F)c3)c2n1	Tyrosine-protein kinase Blk (BLK, Homo sapiens, UniProt P51451)	enzyme activity, inhibitor, radiometric	1 µM	remaining activity	84%
O=C1/C(=C/c2ccc(O)c(O)c2)COc2cc(O)ccc21	CTSL	enzyme activity, inhibitor	100 µM	remaining activity	26.7%
Cc1cc([C@@H](C)Nc2ccccc2C(=O)O)c2nc(N3CCC(F)(F)CC3)c(C#N)c(=O)n2c1	Serine/threonine-protein kinase STK11 (STK11, Homo sapiens, UniProt Q15831)	binding, competition with immobilised ligand	1 µM	remaining binding	92%
O=Cc1nccc2c1[nH]c1ccccc12	CTSL	enzyme activity, inhibitor	100 µM	remaining activity	150%
Oc1ncnc2[nH]ncc12	Xanthine dehydrogenase/oxidase (XDH, Bos taurus, UniProt P80457)	enzyme activity, inhibitor, absorbance	53 µg/mL	inhibition	100%
C=CC(=O)N1CCC(COCC(=O)N2CCN(c3nc(-c4cnc(N)nc4C(F)F)nc(N4CCOC[C@@H]4C)n3)CC2)CC1	Ephrin type-B receptor 1 (EPHB1, Homo sapiens, UniProt P54762)	binding, competition with immobilised ligand	1 µM	remaining binding	100%
N=c1c[n+](N2CCOCC2)[n-]o1	NAD-dependent protein deacetylase sirtuin-1 (SIRT1, Homo sapiens, UniProt Q96EB6)	enzyme activity, inhibitor	–	KI (inactivation)	27 µM
CC(C)=CCC(O)C1=CC(=O)c2c(O)ccc(O)c2C1=O (stereo not shown)	CTSL	enzyme activity, inhibitor	100 µM	remaining activity	113%
Nc1ncnc2c1ncn2[C@@H]1O[C@H](COP(=O)(O)OP(=O)(O)OP(=O)(O)OP(=O)(O)OP(=O)(O)OC[C@H]2O[C@@H](n3cnc4c(N)ncnc43)[C@H](O)[C@@H]2O)[C@@H](O)[C@H]1O	Oxidized purine nucleoside triphosphate hydrolase (NUDT1, Homo sapiens, UniProt P36639)	enzyme activity, substrate	–	Km	26 µM
